pKd, pKi: −log10 of the molar value.
Columns and labels:
[1] = system: Monoclonal antibody (mAb) 2E2; experiment: Binding affinity against human monoclonal antibody (mAb) 2E2 relative to cocaine by ELISA method.
Procedure, shortened: (§1)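 Competition ELISA with human mAb 2E2 (from SCID mouse ascites, partially purified by sodium sulfate precipitation and protein A chromatography). Detection with biotinylated goat anti-human IgG (γ-chain-specific). IC50 obtained by three-parameter logistic fit. RBA is the competitor IC50 divided by the cocaine IC50. Values are averages of three or more independent experiments, each done in duplicate.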

[2] = system: Monoclonal antibody (mAb) 2E2; experiment: Relative binding affinity against human monoclonal antibody (mAb) 2E2 compared to cocaine
[3] = target: Monoclonal antibody (mAb) 2E2; experiment: Relative binding affinity against human monoclonal antibody 2E2 compared to [3H]cocaine
Procedure, shortened: (§2)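 Radioligand competition with 1 nM [3H]-cocaine diluted with 14 nM unlabeled cocaine and 0.4 nM mAb 2E2, against varying unlabeled competitor. Separation was by double-antibody precipitation (goat anti-human Fc) and read by scintillation counting. Duplicate data were fitted to a three-parameter logistic equation for IC50. RBA is the Ki of the compound divided by the Ki of cocaine. Three repeats were run.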

[4] = system: Monoclonal antibody (mAb) 2E2; experiment: Relative binding affinity for human monoclonal antibody (mAb) 2E2
[5] = target: Monoclonal antibody (mAb) 2E2; experiment: Dissociation Constant for human monoclonal antibody 2E2 with [3H]cocaine
Procedure, shortened: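 Saturation binding of [3H]-cocaine to mAb 2E2. Bound ligand was separated by double-antibody precipitation, using goat anti-human Fc as the first antibody, and counted by liquid scintillation. Kd was fitted from counts per minute against total cocaine concentration to a binding isotherm. Points are averages of duplicates. Each experiment was run three times.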

[6] = target: Monoclonal antibody (mAb) 2E2; experiment: Binding affinity towards human monoclonal antibody 2E2 using [3H]cocaine; procedure, shortened: as §2
[7] = system: Monoclonal antibody (mAb) 2E2; experiment: Binding affinity against human monoclonal antibody (mAb) 2E2 by ELISA; procedure, shortened: as §1

`COC(=O)C1C2CCC(C[C@@H]1c1ccc(C)cc1)N2C` (single isomer, unassigned) was tested, and the relative binding affinity (RBA) [1] was 14.

`COC(=O)[C@H]1C2CCC(C[C@@H]1OC(=O)c1ccccc1)N2` (stereo in doubt) was tested, and the relative binding affinity (RBA) [1] was 1800.

In the case of `CN1C2CC(OC(=O)[C@](O)(CO)c3ccccc3)CC1C1OC12` (some centres undefined), the relative binding affinity (RBA) [1] was 59000.

`CN1C2CCC1CC(O)C2` (centres undefined) gave a relative binding affinity (RBA) [1] of 91000.

`CN1C2CCC1[C@@H](C(=O)O)[C@@H](OC(=O)c1ccc(O)cc1)C2` (some centres undefined) showed a relative binding affinity (RBA) [1] of 36.

With `COC(=O)[C@@H]1C2CCC(C[C@@H]1OC(=O)c1ccccc1)N2` (some centres undefined) the relative binding affinity (RBA) [1] was 4.3.

For `COC(=O)C1C2CC[C@H](C[C@@H]1c1ccc(Cl)cc1)N2C` (some centres undefined), the relative binding affinity (RBA) [1] was 9.3.

`CN1[C@@H]2C[C@@H](OC(=O)[C@H](CO)c3ccccc3)C[C@H]1[C@@H]1O[C@H]12` gave a relative binding affinity (RBA) [1] of 49000.

For `CCCC[N+]1(C)C2CC(OC(=O)[C@H](CO)c3ccccc3)CC1C1OC12` (some centres undefined), the relative binding affinity (RBA) [1] was 3700.

`CCOC(=O)[C@@H]1C2C(C)CC(C[C@@H]1OC(=O)c1ccccc1)N2C` (some centres undefined) gave a relative binding affinity (RBA) [1] of 0.21.

`COC(=O)[C@@H]1C2CCC(C[C@@H]1c1ccc(Cl)c(Cl)c1)N2C` (some centres undefined) gave a relative binding affinity (RBA) [1] of 8.5.

With `COC(=O)[C@H]1[C@@H](c2ccc(F)cc2)C[C@H]2CC[C@H]1N2C` the relative binding affinity (RBA) [1] was 19.

In the case of `CCOC(=O)[C@@H]1C2CCC(C[C@@H]1OC(=O)c1ccccc1)N2C` (some centres undefined) [COCAETHYLENE], the relative binding affinity (RBA) [2] was 0.97, the relative binding affinity (RBA) [1] was 0.74 and the pKi [3] was 8.47.

`COC(=O)C1=CCC2CCC1N2C` (centres undefined) was tested, and the relative binding affinity (RBA) [1] was 21000.

`CN1C2CCC1[C@@H](C(N)=O)[C@@H](OC(=O)c1ccccc1)C2` (some centres undefined) showed a relative binding affinity (RBA) [1] of 22.

With `O=C(O[C@H]1CC2CCC(N2)[C@H]1C(=O)O)c1ccccc1` (some centres undefined) the relative binding affinity (RBA) [1] was 120.

`CN1C2CCC1[C@@H](C(=O)O)[C@@H](OC(=O)c1ccccc1)C2` (some centres undefined) was tested, and the relative binding affinity (RBA) [2] was 12, the relative binding affinity (RBA) [1] was 9.8 and the pKi [3] was 7.37.

`CN1C2CCC1[C@@H](C(=O)O)[C@@H](O)C2` (some centres undefined) was tested, and the relative binding affinity (RBA) [2] was 28000, the relative binding affinity (RBA) [1] was 28000 and the pKi [3] was 4.02.

In the case of `COC(=O)[C@@H]1C2CC[C@H](C[C@@H]1c1ccccc1)N2C`, the relative binding affinity (RBA) [1] was 29.

`COC(=O)[C@H]1C2CCC(C[C@@H]1OC(=O)c1ccccc1)N2` (stereo in doubt; 36) showed a relative binding affinity (RBA) [1] of 1100.

`CN1C2CCC1[C@@H](C(=O)O)[C@@H](OC(=O)c1cccc(O)c1)C2` (some centres undefined) gave a relative binding affinity (RBA) [1] of 32.

With `COC(=O)[C@@H]1C2CCC(C[C@@H]1c1ccc(I)cc1)N2C` (some centres undefined) the relative binding affinity (RBA) [1] was 4.5.

`CCCOC(=O)[C@@H]1C2CCC(C[C@@H]1OC(=O)c1ccccc1)N2C` (some centres undefined) showed a relative binding affinity (RBA) [1] of 0.23.

`C[N+]1(C)[C@@H]2C[C@@H](OC(=O)[C@H](CO)c3ccccc3)C[C@H]1[C@@H]1O[C@@H]12` was tested, and the relative binding affinity (RBA) [1] was 5900.

`COC(=O)[C@H]1[C@@H](OC(=O)c2ccccc2)C[C@@H]2CC[C@H]1N2C` [COCAINE] was tested, and the relative binding affinity (RBA) [4] was 1, the pKd [5] was 8.36 and the pKi [6] was 8.46. The relative binding affinity (RBA) [7] was 1.

`CON(C)C(=O)[C@@H]1C2CCC(C[C@@H]1OC(=O)c1ccccc1)N2C` (some centres undefined) was tested, and the relative binding affinity (RBA) [1] was 21.

`CNC(=O)[C@@H]1C2CCC(C[C@@H]1OC(=O)c1ccccc1)N2C` (some centres undefined) showed a relative binding affinity (RBA) [1] of 29.

Compound `COC(=O)[C@@H]1C2CCC(C[C@@H]1OC(=O)c1cccc(O)c1)N2C` (some centres undefined) has a relative binding affinity (RBA) [1] of 8.4.

`C[N+]1([O-])[C@@H]2CC[C@H]1C[C@@H](OC(=O)C(CO)c1ccccc1)C2` (some centres undefined) gave a relative binding affinity (RBA) [1] of 90000.

Compound `COC(=O)[C@@H]1C2CCC(C[C@@H]1O)N2C` (some centres undefined) has a relative binding affinity (RBA) [2] of 1500, a relative binding affinity (RBA) [1] of 2500 and a pKi [3] of 5.28.

`CN(C)C(=O)[C@@H]1C2CCC(C[C@@H]1OC(=O)c1ccccc1)N2C` (some centres undefined) was tested, and the relative binding affinity (RBA) [1] was 7.4.

For `CN1C2CCC1[C@@H](C(=O)Oc1ccccc1)[C@@H](c1ccc(Cl)cc1)C2` (some centres undefined), the relative binding affinity (RBA) [1] was 1.7.

Compound `C[N+]1([O-])C2CC(OC(=O)[C@H](CO)c3ccccc3)CC1C1OC12` (some centres undefined) has a relative binding affinity (RBA) [1] of 130000.

Reference: ChEMBL document CHEMBL1139455, “Three-dimensional quantitative structure-activity relationship modeling of cocaine binding by a novel human monoclonal antibody” (J Med Chem, 2004)
